# pKi: −log10 of the molar value. Activity calls are given as the source filed them. The calls are words filed in the database; no cut-off is given here.
# Tests used:
# [1] = Inhibition of glycogen phosphorylase (unknown origin); set-up: species or system Homo sapiens
# [2] = target: T1, Glycogen phosphorylase, muscle form (Oryctolagus cuniculus, UniProt P00489); assay: Inhibition of rabbit muscle glycogen phosphorylase-b assessed as release of inorganic phosphate using glucose-1-phosphate as substrate in presence of AMP and glycogen by spectrophotometric method
# T1 sequence (P00489 whole entry): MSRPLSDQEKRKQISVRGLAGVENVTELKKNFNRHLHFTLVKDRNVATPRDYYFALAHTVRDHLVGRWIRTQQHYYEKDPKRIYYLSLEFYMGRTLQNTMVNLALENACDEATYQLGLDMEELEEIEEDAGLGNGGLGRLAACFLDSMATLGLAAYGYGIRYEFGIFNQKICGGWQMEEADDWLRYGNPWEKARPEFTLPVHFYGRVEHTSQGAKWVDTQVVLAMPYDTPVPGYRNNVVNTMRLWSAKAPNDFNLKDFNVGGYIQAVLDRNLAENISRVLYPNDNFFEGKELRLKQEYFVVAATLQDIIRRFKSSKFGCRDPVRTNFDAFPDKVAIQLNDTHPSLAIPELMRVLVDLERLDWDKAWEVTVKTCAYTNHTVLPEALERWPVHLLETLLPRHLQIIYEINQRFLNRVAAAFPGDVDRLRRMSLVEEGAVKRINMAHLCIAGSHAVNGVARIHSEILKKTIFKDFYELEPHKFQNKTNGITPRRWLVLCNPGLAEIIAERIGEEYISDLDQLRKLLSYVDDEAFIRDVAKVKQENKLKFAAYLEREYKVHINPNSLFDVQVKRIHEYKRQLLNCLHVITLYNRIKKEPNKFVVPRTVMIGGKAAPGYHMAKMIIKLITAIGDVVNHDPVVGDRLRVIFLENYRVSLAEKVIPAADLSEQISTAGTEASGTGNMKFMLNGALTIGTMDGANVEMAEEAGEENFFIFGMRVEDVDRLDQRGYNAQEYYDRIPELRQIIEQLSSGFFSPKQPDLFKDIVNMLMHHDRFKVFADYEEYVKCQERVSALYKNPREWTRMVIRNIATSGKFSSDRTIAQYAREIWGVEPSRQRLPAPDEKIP
# In short: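 GPb was purified from rabbit skeletal muscle and used at 3 μg/mL at 30 °C, synthesis direction. Medium was 30 mM imidazole/HCl pH 6.8, 60 mM KCl, 0.6 mM EDTA, 0.6 mM DTT, 0.2% w/v glycogen and 1 mM AMP, with Glc-1-P and inhibitor varied. Initial rates came from pseudo-first-order constants of spectrophotometric phosphate release at five time points, fitted by non-linear regression.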
# [3] = target: T1, Glycogen phosphorylase, muscle form; assay: Inhibition of rabbit muscle glycogen phosphorylase-a assessed as release of inorganic phosphate using glucose-1-phosphate as substrate in presence of glycogen by spectrophotometric method
# In short: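 Rabbit muscle GPa was made by phosphorylating purified rabbit skeletal muscle GPb and used at 3 μg/mL, without AMP. Buffer was 30 mM imidazole/HCl pH 6.8 with 60 mM KCl, 0.6 mM EDTA, 0.6 mM DTT and 0.2% w/v glycogen, with varied Glc-1-P and inhibitor, at 30 °C. Phosphate release was measured spectrophotometrically at five intervals, and data were fitted non-linearly.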
# [4] = target: T2, Glycogen phosphorylase, liver form (Homo sapiens, UniProt P06737); assay: Inhibition of human liver glycogen phosphorylase-a assessed as release of inorganic phosphate using glucose-1-phosphate as substrate in presence of glycogen by spectrophotometric method
# T2 sequence (P06737 whole entry): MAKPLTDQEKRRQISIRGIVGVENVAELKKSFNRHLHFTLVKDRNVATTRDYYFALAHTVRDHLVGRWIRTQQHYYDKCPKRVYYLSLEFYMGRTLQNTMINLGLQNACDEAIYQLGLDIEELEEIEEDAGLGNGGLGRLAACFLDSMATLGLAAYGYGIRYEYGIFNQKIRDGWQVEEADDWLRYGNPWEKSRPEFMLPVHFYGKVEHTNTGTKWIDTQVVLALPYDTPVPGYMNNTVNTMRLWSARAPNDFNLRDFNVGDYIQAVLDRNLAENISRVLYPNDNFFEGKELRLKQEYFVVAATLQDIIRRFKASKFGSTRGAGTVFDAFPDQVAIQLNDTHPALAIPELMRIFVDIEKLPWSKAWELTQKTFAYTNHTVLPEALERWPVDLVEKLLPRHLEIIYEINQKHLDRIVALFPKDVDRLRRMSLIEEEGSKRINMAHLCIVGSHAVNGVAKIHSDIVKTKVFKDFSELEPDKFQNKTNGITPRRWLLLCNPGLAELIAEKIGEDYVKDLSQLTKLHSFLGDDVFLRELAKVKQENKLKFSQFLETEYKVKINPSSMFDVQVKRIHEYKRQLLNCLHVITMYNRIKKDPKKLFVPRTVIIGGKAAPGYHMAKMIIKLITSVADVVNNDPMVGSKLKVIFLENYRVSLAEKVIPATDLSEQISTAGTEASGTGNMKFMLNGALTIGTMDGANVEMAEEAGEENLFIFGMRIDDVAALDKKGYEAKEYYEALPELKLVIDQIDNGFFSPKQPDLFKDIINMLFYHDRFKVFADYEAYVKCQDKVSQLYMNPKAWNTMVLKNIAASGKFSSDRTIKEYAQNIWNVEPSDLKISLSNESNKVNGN
# In short: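 Human liver GPa (1 μg/mL) assayed at 30 °C toward glycogen synthesis in 30 mM imidazole/HCl pH 6.8 with 60 mM KCl, 0.6 mM EDTA, 0.6 mM DTT, 0.2% w/v glycogen, no AMP, and varied Glc-1-P and inhibitor. Orthophosphate release was read spectrophotometrically at five time points; kinetic parameters were fitted by non-linear regression.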
# [5] = target: T3, Glycogen phosphorylase, muscle form (Oryctolagus cuniculus) (UniProt P00489); assay: Inhibition of rabbit muscle glycogen phosphorylase-b at 625 uM assessed as release of inorganic phosphate using glucose-1-phosphate as substrate in presence of AMP and glycogen by spectrophotometric method
# T3 sequence (whole entry): T1 sequence (P00489 whole entry)
pKi [1],pKi [2],pKi [3],pKi [4],inhibition [5],Compound
–,4.70,–,–,–,OC[C@H]1O[C@@H](c2nc(-c3ccc4cc5ccccc5cc4c3)n[nH]2)[C@H](O)[C@@H](O)[C@@H]1O
–,5.35,6.01,5.57,–,O=C(O)c1ccc(-c2ccc(-c3n[nH]c([C@@H]4O[C@H](CO)[C@@H](O)[C@H](O)[C@H]4O)n3)cc2)cc1
–,–,–,–,inactive,CN(C)/C=N/S(=O)(=O)c1ccc(-c2n[nH]c([C@@H]3O[C@H](CO)[C@@H](O)[C@H](O)[C@H]3O)n2)cc1
–,4.94,5.47,5.05,–,OC[C@H]1O[C@@H](c2nc(-c3cccc4ccccc34)n[nH]2)[C@H](O)[C@@H](O)[C@@H]1O
–,4.17,–,–,–,OC[C@H]1O[C@@H](c2nc(-c3cccc(-c4ccccc4)c3)n[nH]2)[C@H](O)[C@@H](O)[C@@H]1O
–,< 2.82,–,–,–,OC[C@H]1O[C@@H](c2nc(-c3ccc4ccc5cccc6ccc3c4c56)n[nH]2)[C@H](O)[C@@H](O)[C@@H]1O
–,5.30,6.11,5.41,–,O=C(O)c1ccc2cc(-c3n[nH]c([C@@H]4O[C@H](CO)[C@@H](O)[C@H](O)[C@H]4O)n3)ccc2c1
–,5.92,6.08,5.69,–,OC[C@H]1O[C@@H](c2nc(-c3ccc4c(c3)Cc3ccccc3-4)n[nH]2)[C@H](O)[C@@H](O)[C@@H]1O
–,4.01,–,–,–,NS(=O)(=O)c1ccc(-c2n[nH]c([C@@H]3O[C@H](CO)[C@@H](O)[C@H](O)[C@H]3O)n2)cc1
–,5.62,5.68,5.65,–,OC[C@H]1O[C@@H](c2nc(-c3ccc(-c4ccccc4)cc3)n[nH]2)[C@H](O)[C@@H](O)[C@@H]1O

# Reference: ChEMBL document CHEMBL4145546, “A multidisciplinary study of 3-(β-d-glucopyranosyl)-5-substituted-1,2,4-triazole derivatives as glycogen phosphorylase inhibitors: Computation, synthesis, crystallography and kinetics reveal new potent inhibitors” (Eur J Med Chem, 2018)
